# The source made the active and inactive calls.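 The calls were made as follows: active = compound seen by mass spectrometry to covalently label the enzyme's active site serine; inactive = no covalent labeling seen.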
# Biological target: Platelet-activating factor acetylhydrolase (Homo sapiens) (UniProt Q13093)
# Assay: pPAFAH inhibitor binding mode by mass spectrometry – biochemical, LC-MS/MS, mechanism study, late-stage follow-up (AID 588788)
# Conditions: purified recombinant pPAFAH, LC-MS/MS active-site labeling
# Outline: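 System – recombinant human pPAFAH hydrophobic-patch triple mutant · Input – pPAFAH at 40 µM before compound addition · Schedule – compound exposure 60 min, 37 °C · Dosing – one dose, 100 µM final · Medium – DPBS buffer · Evaluation – catalytic serine covalent adduct presence · Controls – DMSO-only enzyme sample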
# Platelet-activating factor acetylhydrolase (Homo sapiens), sequence (Q13093 42-441 I120A/L123A/L124A limits assumed): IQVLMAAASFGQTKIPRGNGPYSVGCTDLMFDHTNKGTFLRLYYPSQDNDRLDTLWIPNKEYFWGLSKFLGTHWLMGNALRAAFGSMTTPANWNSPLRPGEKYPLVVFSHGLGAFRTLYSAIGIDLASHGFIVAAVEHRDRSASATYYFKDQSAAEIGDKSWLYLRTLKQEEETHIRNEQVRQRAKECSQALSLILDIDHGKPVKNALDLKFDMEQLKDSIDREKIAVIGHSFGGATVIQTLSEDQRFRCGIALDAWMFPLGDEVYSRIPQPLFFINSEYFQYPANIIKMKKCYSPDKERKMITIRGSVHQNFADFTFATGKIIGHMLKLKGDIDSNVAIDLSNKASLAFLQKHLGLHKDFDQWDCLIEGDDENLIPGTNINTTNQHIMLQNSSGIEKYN
smiles,measurement,value
Cc1cc(N2CCN(C(=O)Oc3ccc(-c4ccccc4)cn3)CC2)c2ccccc2n1,outcome,active; covalent

# — PubChem BioAssay AID588788 (The Scripps Research Institute Molecular Screening Center, 2011)
